Data from ChEMBL document CHEMBL1154039, “Synthesis and biological evaluation of 1,2,4-trisubstituted imidazoles and 1,3,5-trisubstituted pyrazoles as inhibitors of transforming growth factor beta type 1 receptor (ALK5)” (Bioorg Med Chem Lett, 2009).
The source made the active and inactive calls. No cut-off for these calls is given here.

Experiments:
Homo sapiens = species on record: Homo sapiens; assay: (§1) Cytotoxicity against human embryo lung […] cells at 30 uM by MTT assay; type: functional
Procedure, shortened: (§2)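 HLF cells were seeded at about 3000 per well and grown 24 h before treatment. The number of viable cells at treatment (t = 0) was measured to correct for differences in starting cell number. At the read times, MTT tetrazolium salt and phenazine methosulfate were added directly to the medium for 2–3 h.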

[1] = as §1; type: functional; procedure, shortened: as §2
[2] = biological target: T1, Activin receptor type-1B (Homo sapiens) (UniProt P36896); assay: Inhibition of ALK4 expressed in baculovirus/Sf9 cells assessed as inhibition of receptor autophosphorylation at 0.1 uM after 3 hrs
T1 sequence (whole entry): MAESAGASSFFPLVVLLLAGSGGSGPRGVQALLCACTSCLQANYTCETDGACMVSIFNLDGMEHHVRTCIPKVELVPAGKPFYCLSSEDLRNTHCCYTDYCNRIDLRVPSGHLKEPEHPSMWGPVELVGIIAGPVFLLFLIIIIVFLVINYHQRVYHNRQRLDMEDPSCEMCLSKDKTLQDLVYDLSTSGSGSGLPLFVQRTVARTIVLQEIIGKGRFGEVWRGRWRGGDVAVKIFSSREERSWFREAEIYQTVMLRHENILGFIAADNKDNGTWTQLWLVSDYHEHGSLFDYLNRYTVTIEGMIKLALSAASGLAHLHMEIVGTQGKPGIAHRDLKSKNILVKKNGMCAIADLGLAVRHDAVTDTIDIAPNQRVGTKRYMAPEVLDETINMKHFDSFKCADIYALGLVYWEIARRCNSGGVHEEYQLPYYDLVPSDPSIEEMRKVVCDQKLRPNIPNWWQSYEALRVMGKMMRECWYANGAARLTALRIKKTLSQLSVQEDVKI
Procedure, shortened: (§3)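 Kinase carried a C-terminal 6-His tag and was purified on a Ni2+ affinity column. The purified kinase was preincubated with compound for 30 min at 37 °C. The reaction was started with 10–8 mol/L ATP plus Smad3 substrate and run 3 h at 30 °C. Autophosphorylation was quantified from ATP consumed, using a luminescent ATP detection assay.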

[3] = biological target: T1, Activin receptor type-1B (Homo sapiens); assay: Inhibition of ALK4 expressed in baculovirus/Sf9 cells assessed as inhibition of receptor autophosphorylation at 1 uM after 3 hrs; procedure, shortened: as §3
[4] = biological target: T2, Activin receptor type-1C (Homo sapiens) (UniProt Q8NER5); assay: Inhibition of ALK7 expressed in baculovirus/Sf9 cells assessed as inhibition of receptor autophosphorylation at 0.1 uM after 3 hrs; procedure, shortened: as §3
T2 sequence (whole entry): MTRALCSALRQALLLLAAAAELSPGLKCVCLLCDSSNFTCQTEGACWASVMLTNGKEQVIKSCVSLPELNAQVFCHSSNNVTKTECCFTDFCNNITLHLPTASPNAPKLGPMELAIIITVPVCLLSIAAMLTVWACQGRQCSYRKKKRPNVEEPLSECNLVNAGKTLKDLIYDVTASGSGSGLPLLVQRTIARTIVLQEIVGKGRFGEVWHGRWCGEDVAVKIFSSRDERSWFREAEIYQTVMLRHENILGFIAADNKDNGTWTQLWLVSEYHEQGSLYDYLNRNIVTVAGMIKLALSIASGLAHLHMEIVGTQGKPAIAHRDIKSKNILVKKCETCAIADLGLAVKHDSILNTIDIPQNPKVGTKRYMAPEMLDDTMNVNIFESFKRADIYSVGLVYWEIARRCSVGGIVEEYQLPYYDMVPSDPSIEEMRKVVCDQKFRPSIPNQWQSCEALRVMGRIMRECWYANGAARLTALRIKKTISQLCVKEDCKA

[5] = biological target: T2, Activin receptor type-1C (Homo sapiens); assay: Inhibition of ALK7 expressed in baculovirus/Sf9 cells assessed as inhibition of receptor autophosphorylation at 1 uM after 3 hrs; procedure, shortened: as §3
[6] = Selectivity for ALK5 over ALK4
Procedure, shortened: (§4)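 Purified C-terminally 6-His-tagged ALK4, ALK5 and ALK7, each run in a separate autophosphorylation assay. Each enzyme was preincubated with a range of compound concentrations for 30 min at 37 °C. Reactions were started with 10–8 mol/L ATP plus Smad3 and run 3 h at 30 °C. Phosphorylation was quantified as ATP consumed, using a luminescent ATP assay. Selectivity was obtained by comparing activity across the kinases.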

[7] = Selectivity for ALK5 over ALK7; procedure, shortened: as §4
[8] = Selectivity for ALK4 over ALK7; procedure, shortened: as §4
[9] = Selectivity for ALK4 over ALK5; procedure, shortened: as §4

Row | inhibition [2] | inhibition [3] | inhibition [4] | inhibition [5] | SMILES | Activity (Homo sapiens) | Activity [1] | also measured
1 | – | – | – | – | NC(=O)c1ccc(-c2cc(-c3ccc4c(c3)OCO4)n(-c3ccccc3)n2)cc1 | inactive | – | –
2 | – | – | – | – | NC(=O)c1ccc(-c2cc(-c3ccc(F)cc3)n(-c3ccccn3)n2)cc1 | – | 23.7% | –
3 | – | – | – | – | N#Cc1ccc(-c2cc(-c3ccccc3F)n(-c3ccc4c(c3)OCO4)n2)cc1 | – | 57.5% | –
4 | – | – | – | – | NC(=O)c1ccc(-c2nc(-c3ccccn3)c(-c3ccc4c(c3)OCO4)[nH]2)cc1 [SB-431542] | – | 55% | –
5 | – | – | – | – | Cc1cccc(-c2nc(C(C)(C)C)cn2-c2ccc3c(c2)OCO3)n1 | – | 7.3% | –
6 | – | – | – | – | Cc1cccc(-c2nc(-c3ccc(C#N)cc3)cn2-c2ccc(F)cc2)n1 | – | 20.2% | –
7 | – | – | – | – | COc1ccc(-n2cc(-c3ccc(C#N)cc3)nc2-c2cccc(C)n2)cc1F | – | 57% | –
8 | – | – | – | – | Cc1cccc(-c2nc(-c3ccc(C#N)cc3)cn2-c2ccc3c(c2)OCCO3)n1 | – | 28% | –
9 | – | – | – | – | N#Cc1ccc(-c2cc(-c3ccc4c(c3)OCO4)n(-c3ccccc3F)n2)cc1 | inactive | – | –
10 | – | – | – | – | NC(=O)c1ccc(-c2cn(-c3ccc4c(c3)OCO4)c(-c3ccccc3F)n2)cc1 | inactive | – | –
11 | 70% | 74.7% | 35.5% | 57.3% | NC(=O)c1ccc(-c2cc(-c3ccc4c(c3)OCO4)n(-c3ccccn3)n2)cc1 | – | 26.7% | –
12 | – | – | – | – | O=C(O)c1ccc(-c2cc(-c3ccc4c(c3)OCO4)n(-c3ccccc3F)n2)cc1 | – | 5.4% | –
13 | – | – | – | – | NC(=O)c1ccc(-c2cc(-c3ccc(F)cc3)n(-c3ccccc3O)n2)cc1 | inactive | – | –
14 | – | – | – | – | COc1ccc(-c2cc(-c3ccc(C#N)cc3)nn2-c2ccccc2F)cc1OC | inactive | – | –
15 | – | – | – | – | COc1ccc(-c2cc(-c3ccc(C(N)=O)cc3)nn2-c2ccccn2)cc1OC | – | 5.3% | –
16 | 32.1% | 70.4% | 5.3% | 65.8% | COc1ccc(-c2cc(-c3ccc(C(N)=O)cc3)nn2-c2ccccc2F)cc1OC | – | 19.4% | –
17 | – | – | – | – | COc1ccccc1-n1nc(-c2ccc(C(N)=O)cc2)cc1-c1ccc2c(c1)OCO2 | inactive | – | –
18 | 45.5% | 76.9% | 33.9% | 44.6% | Cc1cccc(-c2nc(-c3ccc(C#N)cc3)cn2-c2ccc3c(c2)OCO3)n1 | – | 4% | –
19 | 15.5% | 50.7% | 22.7% | 39.1% | NC(=O)c1ccc(-c2cc(-c3ccc4c(c3)OCO4)n(-c3ccccc3F)n2)cc1 | inactive | – | –
20 | – | – | – | – | COc1ccc(-n2cc(-c3ccc(C(N)=O)cc3)nc2-c2cccc(C)n2)cc1F | – | 9.1% | –
21 | 28.5% | 49.3% | 13.4% | 25% | Cc1cccc(-c2nc(-c3ccc(C(N)=O)cc3)cn2-c2ccc3c(c2)OCCO3)n1 | – | 0.7% | –

Row | inhibition [2] | inhibition [3] | inhibition [4] | inhibition [5] | SMILES | Activity (Homo sapiens) | Activity [1] | also measured
22 | 39.4% | 66.8% | 4.2% | 64% | Cc1cccc(-n2nc(-c3ccc(C(N)=O)cc3)cc2-c2ccc3c(c2)OCO3)n1 | – | 5.6% | Selectivity ratio [6]: 10; Selectivity ratio [7]: 10
23 | 65.6% | 73.7% | 24.5% | 54.8% | NC(=O)c1ccc(-c2cn(-c3ccc4c(c3)OCO4)c(-c3ccccn3)n2)cc1 | – | 21.6% | –
24 | 73.8% | 93.7% | 34.8% | 56.5% | NC(=O)c1ccc(-c2cc(-c3ccc(O)c(O)c3)n(-c3ccccc3O)n2)cc1 | – | 48.9% | Selectivity ratio [8]: > 10; Selectivity ratio [9]: > 10
25 | 13.3% | 36.6% | 30.5% | 63.6% | N#Cc1ccc(-c2cn(-c3ccc4c(c3)OCO4)c(-c3ccccc3F)n2)cc1 | – | 12.3% | –
26 | – | – | – | – | COc1ccc(-n2cc(C(C)(C)C)nc2-c2cccc(C)n2)cc1F | – | 22.1% | –
27 | – | – | – | – | OCc1ccc(-c2cc(-c3ccc4c(c3)OCO4)n(-c3ccccc3F)n2)cc1 | inactive | – | –
28 | – | – | – | – | Cc1cccc(-c2nc(C(C)(C)C)cn2-c2ccc(F)cc2)n1 | – | 59% | –
29 | – | – | – | – | COc1ccc(-c2cc(-c3ccc(C#N)cc3)nn2-c2ccccn2)cc1OC | inactive | – | –
30 | 3.2% | 41.9% | 50.9% | 57.4% | NC(=O)c1ccc(-c2cc(-c3ccccc3F)n(-c3ccc4c(c3)OCO4)n2)cc1 | – | 0.52% | –
31 | – | – | – | – | NC(=O)c1ccc(-c2cn(-c3ccc4c(c3)OCCO4)c(-c3ccccn3)n2)cc1 | – | 21% | –
32 | – | – | – | – | NC(=O)c1ccc(-c2cc(-c3ccc4c(c3)OCO4)n(-c3ccccc3C(F)(F)F)n2)cc1 | inactive | – | –
33 | 25% | 34.5% | 16.2% | 35.1% | Cc1cccc(-c2nc(-c3ccc(C(N)=O)cc3)cn2-c2ccc(F)cc2)n1 | – | 19.1% | –
34 | – | – | – | – | NC(=O)c1ccc(-c2cc(-c3ccccn3)n(-c3ccc4c(c3)OCO4)n2)cc1 | inactive | – | –
35 | 15.6% | 29.8% | 4.5% | 41.3% | Cc1cccc(-c2nc(-c3ccc(C(N)=O)cc3)cn2-c2ccc3c(c2)OCO3)n1 | – | 14.9% | –
36 | – | – | – | – | COc1ccccc1-n1nc(-c2ccc(C(N)=O)cc2)cc1-c1ccc(F)cc1 | inactive | – | –
37 | – | – | – | – | Cc1cccc(-c2nc(C(C)(C)C)cn2-c2ccc3c(c2)OCCO3)n1 | inactive | – | –
38 | – | – | – | – | N#Cc1ccc(-c2cc(-c3ccc4c(c3)OCO4)n(-c3ccccn3)n2)cc1 | inactive | – | –
39 | – | – | – | – | NC(=O)c1ccc(-c2cc(-c3ccc4c(c3)OCO4)n(-c3nccs3)n2)cc1 | inactive | – | –
40 | 53.6% | 77.7% | 31.4% | 73.4% | Cc1cccc(-n2nc(-c3ccc(C#N)cc3)cc2-c2ccc3c(c2)OCO3)n1 | – | 15.4% | –
41 | – | – | – | – | NC(=O)c1ccc(-c2cc(-c3ccc(F)cc3)n(-c3ccccc3F)n2)cc1 | – | 19.54% | –
